Experiments:
L1210 = experiment: Concentration required for 50% reduction of counted L1210 cells upon exposure for a period of 70h; type: functional; details: Mus musculus, L1210, 70 h; read-out: ID50 (the source's name)
In short: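 L1210 leukemia cells cultured with drug for 70 h, then counted. ID50 taken as the nanomolar concentration reducing cell count to 50% of untreated controls.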

[1] = Lipophilicity (Rm) (RP-TLC); type: physicochemical
Mus musculus [2] = organism: Mus musculus; experiment: Percentage increase in lifespan of treated animals over that of animals injected with tumor (10e6 P388 leukemia cells), at the optimal dose of 8.9 mg/(kg day); g=No activity (ILS < 20%); type: functional, organism-based
HCT-8 = experiment: Concentration required for 50% reduction of counted HCT-8 cells upon exposure for a period of 70h; type: functional; details: Homo sapiens, HCT-8, 70 h; read-out: ID50 (the source's name)
In short: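 HCT-8 human colon adenocarcinoma cells grown in Alpha MEM with glutamine for 2 days before drug addition. Drug exposure for 70 h per table footnote, with 4-day incubation stated in methods. Trypsinized cells counted electronically. ID50 = nM concentration reducing counted cells to 50% of controls.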

[3] = Logarithmic association constant determined by ethidium displacement from DNA co-polymers (adenine & thymine)
In short: (§1)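 Binding constants derived from ethidium displacement from synthetic DNA copolymers, assuming competitive binding.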

[4] = Logarithmic association constant determined by ethidium displacement from DNA co-polymers (G + C); in short: as §1
Mus musculus [5] = organism: Mus musculus; experiment: Percentage increase in lifespan of treated animals over that of animals injected with tumor (10e6 P388 leukemia cells), at the optimal dose of 13.3 mg/(kg day); type: functional
Mus musculus [6] = organism: Mus musculus; experiment: Percentage increase in lifespan of treated animals over that of animals injected with tumor (10e6 P388 leukemia cells), at the optimal dose of 20 mg/(kg day); type: functional
[7] = pKa value for the side-chain cationic center; type: physicochemical
Mus musculus [8] = organism: Mus musculus; experiment: Percentage increase in lifespan of treated animals over that of animals injected with tumor (10e6 P388 leukemia cells), at the optimal dose of 30 mg/(kg day); type: functional
Mus musculus [9] = organism: Mus musculus; experiment: Percentage increase in lifespan of treated animals over that of animals injected with tumor (10e6 P388 leukemia cells), at the optimal dose of 30 mg/(kg day); g=No activity (ILS < 20%); type: functional, organism-based
Mus musculus [10] = organism: Mus musculus; experiment: Percentage increase in lifespan of treated animals over that of animals injected with tumor (10e6 P388 leukemia cells), at the optimal dose of 8.9 mg/(kg day); type: functional
Mus musculus [11] = organism: Mus musculus; experiment: Percentage increase in lifespan of treated animals over that of animals injected with tumor (10e6 P388 leukemia cells), at the optimal dose of 250 mg/(kg day); g=No activity (ILS < 20%)
Mus musculus [12] = organism: Mus musculus; experiment: Number of mice survived indefinitely out a group of 6; type: functional
Mus musculus [13] = organism: Mus musculus; experiment: Percentage increase in lifespan of treated animals over that of animals injected with tumor (10e6 P388 leukemia cells), at the optimal dose of 2.6 mg/(kg day); type: functional
Mus musculus [14] = experiment: Percentage increase in lifespan of treated animals over that of animals injected with tumor (10e6 P388 leukemia cells), at the optimal dose of 50 mg/kg day); g=No activity (ILS < 20%); type: functional, organism-based; set-up: dose 50 mg/kg
Mus musculus [15] = organism: Mus musculus; experiment: Percentage increase in lifespan of treated animals over that of animals injected with tumor (10e6 P388 leukemia cells), at the optimal dose of 40 mg/(kg day); g=No activity (ILS < 20%); type: functional, organism-based
Mus musculus [16] = organism: Mus musculus; experiment: Percentage increase in lifespan of treated animals over that of animals injected with tumor (10e6 P388 leukemia cells), at the optimal dose of 5.9 mg/(kg day); type: functional

Row | Structure (SMILES) | IC50 (L1210) | Rm [1] | IC50 (HCT-8) | Log K [3] | Log K [4] | further results
1 | CN(C)CCNC(=O)c1cccc2c(NCCN(C)C)c3ccccc3nc12 | 0.46 µM | -1.72 | 1.3 µM | 7.83 | 8.2 | ILS (Mus musculus [2]): No activity (ILS <20%)
2 | CN(C)CCCCCCNC(=O)c1cccc2c(N)c3ccccc3nc12 | 1.54 µM | -0.58 | 1.75 µM | 7.41 | 7.4 | 
3 | COCCNc1c2ccccc2nc2c(C(=O)NCCN(C)C)cccc12 | 0.085 µM | -0.76 | 0.4 µM | 6.73 | 7.35 | ILS (Mus musculus [5]): 47%
4 | Nc1c2ccccc2nc2c(C(=O)NCCNCCO)cccc12 | 0.077 µM | -1.06 | 1.6 µM | 7.34 | 7.73 | ILS (Mus musculus [6]): 73%; pKa [7]: 8.5
5 | CN(C)CCNC(=O)c1ccc2c(N)c3ccccc3nc2c1 | > 2 µM | -1.06 | > 5 µM | 7.18 | 7.66 | 
6 | CN(C)CCNC(=O)c1cccc2c(NCCO)c3ccccc3nc12 | 0.484 µM | -1.19 | 0.54 µM | 6.82 | 7.61 | ILS (Mus musculus [2]): No activity (ILS <20%)
7 | CCCCCNc1c2ccccc2nc2c(C(=O)NCCN(C)C)cccc12 | 0.043 µM | -0.23 | 0.16 µM | 6.91 | 7.58 | ILS (Mus musculus [5]): 64%
8 | CN(C)CCCCCCCNC(=O)c1cccc2c(N)c3ccccc3nc12 | 1.18 µM | -0.44 | 2 µM | 7.43 | 7.3 | 
9 | CN1CCN(C(=O)c2cccc3c(N)c4ccccc4nc23)CC1 | > 2 µM | -1.29 | > 1.5 µM | 6.58 | 6.45 | 
10 | CCCCNc1c2ccccc2nc2c(C(=O)NCCN(C)C)cccc12 | 0.041 µM | -0.34 | 0.15 µM | 7.1 | 7.69 | ILS (Mus musculus [6]): 70%
11 | CCCNc1c2ccccc2nc2c(C(=O)NCCN(C)C)cccc12 | 0.046 µM | -0.57 | 0.203 µM | 7.23 | 7.79 | ILS (Mus musculus [5]): 64%
12 | CCCCCCNc1c2ccccc2nc2c(C(=O)NCCN(C)C)cccc12 | 0.065 µM | -0.04 | 0.21 µM | 7 | 7.79 | ILS (Mus musculus [8]): 88%
13 | Nc1c2ccccc2nc2c(C(=O)NCCN3CCOCC3)cccc12 | 1.02 µM | -1 | 2 µM | 7.29 | 7.58 | pKa [7]: 6.7; ILS (Mus musculus [9]): No activity (ILS <20%)
14 | NCCNC(=O)c1cccc2c(N)c3ccccc3nc12 | 0.414 µM | -1.18 | 1.5 µM | 7.36 | 7.67 | ILS (Mus musculus [6]): 71%; pKa [7]: 9.1
15 | CNc1c2ccccc2nc2c(C(=O)NCCN(C)C)cccc12 | 0.015 µM | -1.11 | 0.125 µM | 7.17 | 7.65 | 
16 | CCNc1c2ccccc2nc2c(C(=O)NCCN(C)C)cccc12 | 0.094 µM | -0.88 | 0.188 µM | 7.14 | 7.69 | ILS (Mus musculus [10]): 30%
17 | CN(C)CCNC(=O)c1ccc2nc3ccccc3c(N)c2c1 | > 2 µM | -1 | > 5 µM | 7.08 | 7.55 | ILS (Mus musculus [11]): No activity (ILS <20%); pKa [7]: 8.6
18 | CN(C)CCNC(=O)c1cccc2c(N)c3ccccc3nc12 |  | -1.11 | 0.055 µM |  |  | Survivors (Mus musculus [12]): 1
19 | CN(C)CCCCCNC(=O)c1cccc2c(N)c3ccccc3nc12 | 1.37 µM | -0.73 | 1.8 µM | 7.45 | 7.45 | 
20 | Nc1c2ccccc2nc2c(C(=O)NCCN3CCCCC3)cccc12 | 0.102 µM | -0.7 | 0.38 µM | 7.12 | 7.1 | pKa [7]: 8.9; ILS (Mus musculus [13]): 33%
21 | CN(C)CCCNC(=O)c1cccc2c(N)c3ccccc3nc12 | 0.157 µM | -0.93 | 0.52 µM | 7.51 | 7.6 | ILS (Mus musculus [14]): No activity (ILS <20%)
22 | Nc1c2ccccc2nc2c(C(=O)NCCc3ccccn3)cccc12 | 1.9 µM | -0.57 | 3.2 µM | 6.94 | 7.03 | ILS (Mus musculus [15]): No activity (ILS <20%); pKa [7]: 5.9
23 | CN(C)CCCCNC(=O)c1cccc2c(N)c3ccccc3nc12 | 0.43 µM | -0.89 | 1 µM | 7.49 | 7.43 | 
24 | CCN(CC)CCNC(=O)c1cccc2c(N)c3ccccc3nc12 | 0.0055 µM | -0.67 | 0.083 µM | 7.26 | 7.59 | ILS (Mus musculus [16]): 70%; pKa [7]: 9.2
